In paper PMC9301951 (ACS Omega, 2022) one finds inhibition and cell viability data, which are given here for three compounds.

Series [1] concerns the target equine serum-derived BuChE (eqBuChE) (Equus caballus, UniProt P81908). Nature of the series: Cholinesterase inhibition assay, BuChE. Format: biochemical, horse. Conditions: read-out: BuChE inhibitory activity inhibition (%).
Series [2] has as its target electric eel-derived AChE (eeAChE) (Electrophorus electricus, UniProt O42275). As to the kind of experiment: Cholinesterase inhibition assay, AChE. Particulars: read-out: AChE inhibitory activity inhibition (%). Format: biochemical.
For a further series, the system named is SK-N-SH cells. Nature of the series: Neuroprotective effect on H2O2-induced decrease in cell viability. Particulars: Figure 5; H2O2-treated neurons, concentrations of 0.075–0.6 μM. Format: cell-based. An outline of the steps:
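Cells challenged with H2O2 and treated with test compound at 0.15 μM. Viability given as % of control, with control set at 100%. Recovery (%) is viability of compound-treated cells minus viability of H2O2-only cells. Data are mean ± SD, n = 3.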

For orientation: inhibition means how much of the control response was suppressed. By cell viability is commonly meant a read-out of living cells in per cent, often relative to untreated cells.

Where only a bound is given, the exact number is not on record here.

Sequence of equine serum-derived BuChE (eqBuChE) (P81908 whole entry): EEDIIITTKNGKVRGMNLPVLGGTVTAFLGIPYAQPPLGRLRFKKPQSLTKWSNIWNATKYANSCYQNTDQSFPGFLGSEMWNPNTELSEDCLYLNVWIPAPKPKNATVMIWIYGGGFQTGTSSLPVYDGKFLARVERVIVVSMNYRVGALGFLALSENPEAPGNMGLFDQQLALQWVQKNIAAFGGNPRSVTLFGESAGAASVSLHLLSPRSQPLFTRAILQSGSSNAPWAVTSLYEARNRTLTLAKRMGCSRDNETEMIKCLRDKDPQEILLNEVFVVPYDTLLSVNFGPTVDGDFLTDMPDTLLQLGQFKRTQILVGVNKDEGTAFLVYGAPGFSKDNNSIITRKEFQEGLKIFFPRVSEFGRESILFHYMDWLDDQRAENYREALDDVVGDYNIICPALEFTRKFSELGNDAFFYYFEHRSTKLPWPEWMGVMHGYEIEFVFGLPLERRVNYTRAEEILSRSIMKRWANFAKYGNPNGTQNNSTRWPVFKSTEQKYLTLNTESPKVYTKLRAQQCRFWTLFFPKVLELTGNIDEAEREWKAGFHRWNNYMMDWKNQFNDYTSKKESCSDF
Sequence of electric eel-derived AChE (eeAChE) (O42275 24-633): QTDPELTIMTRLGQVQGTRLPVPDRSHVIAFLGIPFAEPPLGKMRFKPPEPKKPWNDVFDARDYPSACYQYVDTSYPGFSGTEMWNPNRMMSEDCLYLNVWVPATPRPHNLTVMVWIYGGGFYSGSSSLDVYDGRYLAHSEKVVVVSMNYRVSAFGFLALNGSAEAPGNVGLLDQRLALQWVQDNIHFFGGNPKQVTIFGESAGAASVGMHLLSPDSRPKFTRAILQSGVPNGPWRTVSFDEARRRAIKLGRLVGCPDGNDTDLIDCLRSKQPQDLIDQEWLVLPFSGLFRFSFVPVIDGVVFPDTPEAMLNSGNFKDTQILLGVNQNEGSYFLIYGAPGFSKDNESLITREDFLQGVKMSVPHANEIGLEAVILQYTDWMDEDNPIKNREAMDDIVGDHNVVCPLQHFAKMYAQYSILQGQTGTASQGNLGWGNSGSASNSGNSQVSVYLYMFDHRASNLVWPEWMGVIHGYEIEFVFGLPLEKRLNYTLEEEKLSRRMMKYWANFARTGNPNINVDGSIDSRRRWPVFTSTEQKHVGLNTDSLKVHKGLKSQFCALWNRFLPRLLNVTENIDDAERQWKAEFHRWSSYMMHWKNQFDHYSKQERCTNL

In the case of `COc1ccc2c3c1O[C@H]1C[C@@H](O)C=C[C@@]31CCN(C)C2` [galantamine], in series [1], the inhibition at 10000 µM turned out to be 96.21 ± 0.18%.
Regarding `COC(=O)C1=CO[C@@H](O)[C@@H]2C(CO)=CC[C@H]12` [genipin 1, genipin], the inhibition at 10000 µM in series [2] stood at 4.94 ± 0.05%; in series [1] it was 2.42 ± 0.18%. Further, the cell viability in the series with SK-N-SH cells was > 78%.
Turning to `COC(=O)C1=CO[C@@H](O[C@@H]2O[C@H](CO)[C@@H](O)[C@H](O)[C@H]2O)[C@@H]2C(CO)=CC[C@H]12` [geniposide], the inhibition at 10000 µM is 0.73 ± 0.11% in series [2] and 2.09 ± 0.18% in series [1].
